Results taken from ChEMBL document CHEMBL1122253, “Optically active catecholimidazolines: a study of steric interactions at alpha-adrenoreceptors” (1983).

Tests used:
Rattus norvegicus [1] = species on record: Rattus norvegicus; test: Relative value for maximum contraction (10e-5 = 1.0, phenylephrine) of rat aorta.; assay type: functional
Procedure, shortened: (§1)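 Thoracic aorta: the 2-cm segment distal to the first intercostal artery, cut into strips at 75–80° to the lumen. Strips kept in PSS gassed with 95% O2/5% CO2 […], under 2-g tension with isometric force recording. After 1 h equilibration, one half-maximal phenylephrine challenge, then 1 h re-equilibration. Cumulative concentration-effect curves used about threefold steps, with washout and at least 1 h between curves.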

Rattus norvegicus [2] = species on record: Rattus norvegicus; test: Negative Log of ED50 used to stimulate alpha adrenergic activity in rat aorta
Rattus norvegicus [3] = species on record: Rattus norvegicus; test: Negative Log of ED50 used to inhibit alpha adrenergic activity in rat aorta; assay type: functional; procedure, shortened: as §1

SMILES | IA (Rattus norvegicus [1]) | pED50 (Rattus norvegicus [2]) | pED50 (Rattus norvegicus [3])
CN1CC[N+](C)=C1Cc1ccc(O)c(O)c1.Cl.F[B-](F)(F)F | 0.81 | 5.54 | –
Cl.Oc1ccc(CC2=NCCN2)cc1O | 1 | 8.59 | –
C[C@@H]1CN=C(Cc2ccc(O)c(O)c2)N1.Cl | 0.74 | 6.29 | –
Cl.Oc1ccc(CC2=NC[C@H](Cc3ccccc3)N2)cc1O | 1 | 4.33 | –
Cl.Oc1ccc(CC2=NC[C@@H](Cc3ccccc3)N2)cc1O | 0.91 | 4.44 | –
Cl.Oc1ccc([C@H](O)C2=NCCN2)cc1O | 1 | 7.67 | –
Cl.Oc1ccc([C@@H](O)C2=NCCN2)cc1O | 1 | 8.59 | –
C[C@H]1CN=C(Cc2ccc(O)c(O)c2)N1.Cl | 1 | 6.32 | –
CN1CCN=C1Cc1ccc(O)c(O)c1.Cl | 0.85 | – | 5.84
